The source of these data is paper PMC8028158 (ACS Omega, 2021).

In one experiment the target is TRPA1 (Homo sapiens, UniProt O75762). The experiment in a line: Selectivity Ca2+ assay in TRPA1-expressing HEK293 cells. It is filed as cell-based. Conditions: 1s 50 μM; Fluo-8.
Experiment [1] deals with MKN-45 cells. The experiment is described as follows: Wound-healing migration assay. It is filed as cell-based, human. Conditions: 5 μM, 24 h. The method, boiled down:
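MKN-45 cells were seeded and cultured overnight, then scratched with a pipette tip and treated with test compound. The wound was imaged at 0 and 24 h. The width of the cell-free zone was measured at six positions, and relative migration distance was calculated. A positive-control compound was run alongside.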

A further experiment deals with T1, mouse TRPC5 (Mus musculus, UniProt Q9QX29).
T1 sequence (Q9QX29 1-975): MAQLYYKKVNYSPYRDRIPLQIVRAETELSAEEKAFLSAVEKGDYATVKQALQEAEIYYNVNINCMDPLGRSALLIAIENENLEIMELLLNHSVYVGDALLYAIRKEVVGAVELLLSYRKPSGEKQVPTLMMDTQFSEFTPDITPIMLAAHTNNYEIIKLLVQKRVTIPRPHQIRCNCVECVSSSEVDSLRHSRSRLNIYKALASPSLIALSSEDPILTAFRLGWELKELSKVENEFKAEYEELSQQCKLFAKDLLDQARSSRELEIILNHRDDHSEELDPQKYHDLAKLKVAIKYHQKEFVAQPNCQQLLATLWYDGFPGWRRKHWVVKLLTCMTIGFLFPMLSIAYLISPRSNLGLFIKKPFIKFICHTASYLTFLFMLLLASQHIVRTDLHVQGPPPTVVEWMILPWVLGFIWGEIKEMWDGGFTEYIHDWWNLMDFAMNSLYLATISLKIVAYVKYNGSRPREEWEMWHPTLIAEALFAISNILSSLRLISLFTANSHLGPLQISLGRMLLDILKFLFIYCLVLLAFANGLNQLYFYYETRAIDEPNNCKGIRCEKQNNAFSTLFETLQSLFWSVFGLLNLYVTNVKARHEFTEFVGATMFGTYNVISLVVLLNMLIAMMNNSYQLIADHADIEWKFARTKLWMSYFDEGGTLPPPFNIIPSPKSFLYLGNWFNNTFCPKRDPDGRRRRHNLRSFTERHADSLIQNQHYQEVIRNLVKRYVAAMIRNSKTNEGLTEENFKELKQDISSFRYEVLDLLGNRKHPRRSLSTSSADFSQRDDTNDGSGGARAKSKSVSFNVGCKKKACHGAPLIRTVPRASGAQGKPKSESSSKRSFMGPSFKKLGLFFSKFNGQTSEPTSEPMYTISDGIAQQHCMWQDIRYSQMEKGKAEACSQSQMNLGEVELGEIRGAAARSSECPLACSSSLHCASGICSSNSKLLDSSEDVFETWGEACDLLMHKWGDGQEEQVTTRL
The experiment in a line: Selectivity Ca2+ assay in TRPC5-expressing HEK293 cells. The experiment is classed as cell-based. As to conditions: 1s 50 μM; induced by 100 μM CCh; Fluo-8.

Experiment [2] deals with MKN-45 cells. The experiment is described as follows: Boyden chamber / Transwell cell migration assay. The experiment is classed as cell-based, human. Conditions: 24 h. An outline of the steps: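 MKN-45 cells in serum-free medium were seeded with test compound on uncoated Transwell membranes (8 μm pores), with complete medium containing 10% FBS in the lower chamber, and left to migrate for 24 h. Cells on the upper surface were removed. Cells on the underside were fixed, stained with crystal violet and counted in six random fields. A positive-control compound was run alongside.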

A further experiment addresses T2, mouse TRPC4 (Mus musculus, UniProt Q9QUQ5).
T2 sequence (Q9QUQ5 1-974): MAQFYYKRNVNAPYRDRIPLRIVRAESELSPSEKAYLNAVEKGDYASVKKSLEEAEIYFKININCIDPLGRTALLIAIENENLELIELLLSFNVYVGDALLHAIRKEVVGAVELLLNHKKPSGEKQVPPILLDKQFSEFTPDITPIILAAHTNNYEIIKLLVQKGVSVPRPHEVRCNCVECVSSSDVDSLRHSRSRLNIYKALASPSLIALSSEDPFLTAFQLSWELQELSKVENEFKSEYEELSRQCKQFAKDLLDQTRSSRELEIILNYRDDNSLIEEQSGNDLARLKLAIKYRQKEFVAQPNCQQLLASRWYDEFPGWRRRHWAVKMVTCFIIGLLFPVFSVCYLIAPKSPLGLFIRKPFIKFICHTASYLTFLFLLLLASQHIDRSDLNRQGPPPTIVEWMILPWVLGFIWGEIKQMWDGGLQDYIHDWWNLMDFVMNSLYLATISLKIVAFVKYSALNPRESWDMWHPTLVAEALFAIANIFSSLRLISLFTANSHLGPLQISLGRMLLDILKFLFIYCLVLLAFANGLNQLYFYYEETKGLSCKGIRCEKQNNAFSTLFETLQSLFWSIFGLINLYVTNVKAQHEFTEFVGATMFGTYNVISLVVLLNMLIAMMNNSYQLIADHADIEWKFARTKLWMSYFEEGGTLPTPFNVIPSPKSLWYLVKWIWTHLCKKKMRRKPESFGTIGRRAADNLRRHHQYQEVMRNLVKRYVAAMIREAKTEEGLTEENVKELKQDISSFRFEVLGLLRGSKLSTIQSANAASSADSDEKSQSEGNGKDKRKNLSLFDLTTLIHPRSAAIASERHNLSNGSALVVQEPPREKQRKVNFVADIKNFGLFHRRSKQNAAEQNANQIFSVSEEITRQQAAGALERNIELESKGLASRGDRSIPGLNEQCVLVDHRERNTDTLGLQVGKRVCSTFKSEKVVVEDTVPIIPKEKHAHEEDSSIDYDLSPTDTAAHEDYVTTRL
The experiment in a line: Selectivity assay in HEK293 cells co-expressing TRPC4 and μ-opioid receptor. The experiment is classed as cell-based. Conditions: induced by DAMGO 1 μM.

Another experiment addresses TRPM8 (Homo sapiens, UniProt Q7Z2W7). The experiment in a line: Selectivity Ca2+ assay in TRPM8-expressing HEK293 cells. It is filed as cell-based. As to conditions: 1s 50 μM; Fluo-8.
A further experiment deals with TRPV1 (Homo sapiens, UniProt Q8NER1). The experiment in a line: Selectivity Ca2+ assay in TRPV1-expressing HEK293 cells. The experiment is classed as cell-based. Conditions: 1s 50 μM; Fluo-8.
Chain of TRPV1 (Q8NER1 whole entry, species assumed): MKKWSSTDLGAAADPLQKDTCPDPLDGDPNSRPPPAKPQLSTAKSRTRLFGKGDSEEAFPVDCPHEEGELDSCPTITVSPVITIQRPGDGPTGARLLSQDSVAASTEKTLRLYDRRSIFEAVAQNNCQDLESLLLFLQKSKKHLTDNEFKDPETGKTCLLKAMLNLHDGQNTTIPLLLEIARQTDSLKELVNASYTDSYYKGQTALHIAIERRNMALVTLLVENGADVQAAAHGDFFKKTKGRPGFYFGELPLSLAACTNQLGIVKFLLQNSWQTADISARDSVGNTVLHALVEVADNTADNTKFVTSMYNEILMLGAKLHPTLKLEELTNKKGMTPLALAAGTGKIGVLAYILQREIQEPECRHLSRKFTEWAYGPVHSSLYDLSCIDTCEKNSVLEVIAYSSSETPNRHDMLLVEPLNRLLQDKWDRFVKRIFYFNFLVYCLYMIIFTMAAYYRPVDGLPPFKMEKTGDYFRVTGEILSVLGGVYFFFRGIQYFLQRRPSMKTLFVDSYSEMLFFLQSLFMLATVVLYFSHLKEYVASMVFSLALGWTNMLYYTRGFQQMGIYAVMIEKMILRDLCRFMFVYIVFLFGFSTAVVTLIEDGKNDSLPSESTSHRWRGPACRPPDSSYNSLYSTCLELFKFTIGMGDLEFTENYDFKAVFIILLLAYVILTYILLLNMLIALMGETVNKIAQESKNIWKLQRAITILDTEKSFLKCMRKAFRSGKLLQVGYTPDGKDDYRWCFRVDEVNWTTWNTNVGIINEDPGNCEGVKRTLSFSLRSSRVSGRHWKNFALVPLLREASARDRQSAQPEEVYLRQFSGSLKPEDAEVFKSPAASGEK

Molecules are shown by their SMILES. Entries after “also recorded” stand apart in the source; their conditions may differ.

Chain of TRPA1 (O75762 whole entry, species assumed): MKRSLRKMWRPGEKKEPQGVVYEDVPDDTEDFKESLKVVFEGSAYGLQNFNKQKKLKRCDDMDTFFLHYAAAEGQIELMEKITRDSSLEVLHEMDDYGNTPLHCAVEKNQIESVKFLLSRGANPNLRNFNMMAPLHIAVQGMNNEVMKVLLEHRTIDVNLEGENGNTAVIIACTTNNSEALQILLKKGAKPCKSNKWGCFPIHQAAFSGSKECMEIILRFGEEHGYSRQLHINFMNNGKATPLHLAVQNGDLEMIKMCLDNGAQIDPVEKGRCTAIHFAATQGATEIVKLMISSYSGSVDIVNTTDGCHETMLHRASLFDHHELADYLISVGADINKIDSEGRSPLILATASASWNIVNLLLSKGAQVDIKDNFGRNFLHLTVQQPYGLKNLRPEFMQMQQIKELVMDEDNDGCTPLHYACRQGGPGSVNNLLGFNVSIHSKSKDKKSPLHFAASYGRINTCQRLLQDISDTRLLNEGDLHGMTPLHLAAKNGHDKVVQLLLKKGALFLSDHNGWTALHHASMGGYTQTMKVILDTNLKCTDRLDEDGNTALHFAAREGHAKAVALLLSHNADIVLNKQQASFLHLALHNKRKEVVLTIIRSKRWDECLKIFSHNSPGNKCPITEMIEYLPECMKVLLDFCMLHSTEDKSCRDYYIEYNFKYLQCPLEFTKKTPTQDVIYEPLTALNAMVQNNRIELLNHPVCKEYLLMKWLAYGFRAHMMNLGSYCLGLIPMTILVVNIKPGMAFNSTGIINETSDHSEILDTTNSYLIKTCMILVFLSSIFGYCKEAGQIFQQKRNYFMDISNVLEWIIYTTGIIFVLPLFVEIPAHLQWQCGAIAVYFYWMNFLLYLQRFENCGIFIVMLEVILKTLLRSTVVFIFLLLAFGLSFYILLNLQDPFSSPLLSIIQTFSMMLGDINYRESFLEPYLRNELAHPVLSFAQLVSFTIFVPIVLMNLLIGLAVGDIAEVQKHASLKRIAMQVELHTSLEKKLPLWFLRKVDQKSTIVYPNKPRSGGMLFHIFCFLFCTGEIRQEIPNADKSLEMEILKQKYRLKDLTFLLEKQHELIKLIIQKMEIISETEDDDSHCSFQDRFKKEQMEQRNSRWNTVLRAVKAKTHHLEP
Chain of TRPM8 (Q7Z2W7 whole entry, species assumed): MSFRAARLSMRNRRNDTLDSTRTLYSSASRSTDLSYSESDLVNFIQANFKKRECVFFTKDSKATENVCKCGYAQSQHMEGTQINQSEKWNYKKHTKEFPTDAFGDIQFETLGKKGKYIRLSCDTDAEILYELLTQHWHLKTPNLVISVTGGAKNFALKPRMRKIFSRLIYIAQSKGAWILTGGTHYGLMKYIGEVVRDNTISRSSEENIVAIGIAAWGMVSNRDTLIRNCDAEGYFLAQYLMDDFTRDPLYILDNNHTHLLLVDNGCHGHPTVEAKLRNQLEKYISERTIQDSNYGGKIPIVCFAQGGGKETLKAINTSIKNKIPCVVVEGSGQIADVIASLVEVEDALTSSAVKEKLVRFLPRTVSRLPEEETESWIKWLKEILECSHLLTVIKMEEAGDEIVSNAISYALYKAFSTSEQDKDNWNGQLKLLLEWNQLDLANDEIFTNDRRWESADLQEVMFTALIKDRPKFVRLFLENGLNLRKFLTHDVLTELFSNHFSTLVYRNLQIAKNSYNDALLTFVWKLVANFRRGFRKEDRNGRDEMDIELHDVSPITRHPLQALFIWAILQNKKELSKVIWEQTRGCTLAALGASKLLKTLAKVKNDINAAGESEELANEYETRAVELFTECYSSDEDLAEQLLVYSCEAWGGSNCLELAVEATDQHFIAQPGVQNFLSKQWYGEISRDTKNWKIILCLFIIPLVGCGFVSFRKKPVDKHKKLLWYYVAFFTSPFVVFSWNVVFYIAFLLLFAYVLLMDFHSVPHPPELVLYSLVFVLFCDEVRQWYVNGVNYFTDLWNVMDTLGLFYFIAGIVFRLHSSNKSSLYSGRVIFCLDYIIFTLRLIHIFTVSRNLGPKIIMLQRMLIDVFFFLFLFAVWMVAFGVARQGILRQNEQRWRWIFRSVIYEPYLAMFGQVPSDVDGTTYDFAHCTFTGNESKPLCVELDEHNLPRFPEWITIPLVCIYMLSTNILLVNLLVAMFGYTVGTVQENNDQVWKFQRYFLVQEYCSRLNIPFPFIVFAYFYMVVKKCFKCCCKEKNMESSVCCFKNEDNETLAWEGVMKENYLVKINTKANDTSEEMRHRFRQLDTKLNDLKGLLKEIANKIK

Turning to `COc1cccc2sc(N(CCN(C)C)C(=O)c3ccc4c(c3)CCCC4)nc12` [Compound 1s, N-(2-(dimethylamino)ethyl)-N-(4-methoxybenzo[d]thiazol-2-yl)-5,6,7,8-tetrahydronaphthalene-2-carboxamide], the “Effect on agonist-induced Ca2+ response, TRPA1” value at TRPA1 is “did not significantly affect”. In the experiment on MKN-45 cells [1], the “MKN-45 cell migration (wound healing)” value was “inhibited the MKN-45 cell migration”. Also, the “Effect on agonist-induced Ca2+ response, TRPC5” value at mouse TRPC5 is on record as “did not significantly affect; also recorded: no effect”. In addition, the “MKN-45 cell invasion (movement through the pores toward chemoattractant)” value with MKN-45 cells [2] was “inhibited”. At mouse TRPC4, the “Effect on TRPC4” value is given as “only partially inhibited”. For the same molecule, on TRPM8, the “Effect on agonist-induced Ca2+ response, TRPM8” value is recorded as “did not significantly affect”. Also, the “Effect on agonist-induced Ca2+ response, TRPV1” value at TRPV1 is “did not significantly affect”.
